Results collected from several papers.
Each line is one published result; the experiments were not run side by side.
Histone acetyltransferase KAT6B: Histone acetyltransferase KAT6B (Homo sapiens, UniProt Q8WYB5)
DNA polymerase catalytic subunit: DNA polymerase catalytic subunit (Human cytomegalovirus, UniProt P08546)
PIK3CA: Phosphatidylinositol 4,5-bisphosphate 3-kinase catalytic subunit alpha isoform (PIK3CA, Homo sapiens, UniProt P42336)
PIK3CB: Phosphatidylinositol 4,5-bisphosphate 3-kinase catalytic subunit beta isoform (PIK3CB, Homo sapiens, UniProt P42338)
KDR: Vascular endothelial growth factor receptor 2 (KDR, Homo sapiens, UniProt P35968)
Trpm7 F924W: Transient receptor potential cation channel subfamily M member 7 (Trpm7, Mus musculus, UniProt Q923J1, F924W)
NOX5: NADPH oxidase 5 (NOX5, Homo sapiens, UniProt Q96PH1)

CCOc1cccc(-c2cccc(Cl)c2)c1S(=O)(=O)NC(=O)c1cc2c(C)cc(OC)cc2o1
IC50 (Histone acetyltransferase KAT6B; enzyme activity, inhibitor, TR-FRET): 25 nM

COc1cnc2c(cc(C(=O)NCc3ccc(Cl)cc3)c(=O)n2CC(=O)N2CC(C)(F)C2)n1
IC50 (DNA polymerase catalytic subunit; enzyme activity, inhibitor): 954 nM

Cc1nc(Nc2ccc3c(c2)C(C)(C)C(=O)N3C)c2ccccc2n1
IC50 (PIK3CA; enzyme activity, inhibitor, ADP detection): 164 nM

CCCOc1ccc2cc(C(=O)NS(=O)(=O)c3ccccc3-c3ccccc3)oc2c1
IC50 (Histone acetyltransferase KAT6B; enzyme activity, inhibitor, TR-FRET): 12200 nM

COc1cc2ncnc(N(C)c3ccc4c(c3)/C(=C/c3cccc(Cl)c3)C(=O)N4C)c2cc1OC
IC50 (PIK3CB; enzyme activity, inhibitor, ADP detection): 103 nM

CC(=O)Nc1ccc(Oc2nnc(-c3ccc(Cl)cc3)c3ccccc23)cc1
IC50 (KDR; cell-free assay, inhibitor): 548 nM

Cc1nc(Nc2ccc3c(c2)/C(=C/c2ccccc2Cl)C(=O)N3)c2ccccc2n1
IC50 (PIK3CA; enzyme activity, inhibitor, ADP detection): 27.7 nM

N#Cc1ccc(COC[C@H]2O[C@@H](n3c(NCc4ccc(Cl)c(Cl)c4)nc4c(N)ncnc43)[C@H](O)[C@@H]2O)cc1
IC50 (Trpm7 F924W; calcium signal): 5580 nM

CNC(=O)c1cnc(Nc2ccccc2C)c(NC(=O)c2cc(F)cc(C(F)(F)F)c2)c1
IC50 (Phosphatidylinositol 4,5-bisphosphate 3-kinase catalytic subunit alpha isoform (PIK3CA, Homo sapiens, UniProt P42336, H1047R); enzyme activity, inhibitor; with preincubation): 334 nM

COc1cc(C)c2cc(C(=O)NS(=O)(=O)c3ccccc3OC)oc2c1
IC50 (Histone acetyltransferase KAT6B; enzyme activity, inhibitor, TR-FRET): 68 nM

COc1cc2ncnc(Nc3ccc4c(c3)/C(=C/c3cccc(Cl)c3)C(=O)N4C)c2cc1OC
IC50 (PIK3CB; enzyme activity, inhibitor, ADP detection): 110 nM

c1ccc2c(c1)CCC[C@H]2Nc1nc2ccccc2[nH]1
IC50 (Trpm7 F924W; calcium signal): 5120 nM

Cc1nc(N(C)c2ccc3c(c2)/C(=C/c2ccccc2Cl)C(=O)N3C)c2ccccc2n1
IC50 (PIK3CA; enzyme activity, inhibitor, ADP detection): 53.4 nM

COc1cc(C)c2cc(C(=O)NS(=O)(=O)c3ccc(-c4ccccc4)cc3)oc2c1
IC50 (Histone acetyltransferase KAT6B; enzyme activity, inhibitor, TR-FRET): 161 nM

Cc1nc(Nc2ccc3c(c2)C(C)(C)C(=O)N3)c2ccccc2n1
IC50 (PIK3CA; enzyme activity, inhibitor, ADP detection): 195 nM

O=c1oc(-c2cccnc2)nc2ccccc12
IC50 (Cathepsin G (CTSG, Homo sapiens, UniProt P08311); enzyme activity, inhibitor, absorbance; pH 7.4): 4900 nM

C[C@H]1COC2=C1C(=O)C(=O)c1c2ccc2c1CCCC2(C)C
IC50 (NOX5; enzyme activity, inhibitor): 4300 nM

O=C(O)Cc1csc(NC(=O)c2cc3ccccc3[nH]2)n1
IC50 (KDR; enzyme activity, inhibitor, ELISA): 1210 nM

COc1cc(C)c2cc(C(=O)NS(=O)(=O)c3ccc(C)cc3-c3ccccc3)oc2c1
IC50 (Histone acetyltransferase KAT6B; enzyme activity, inhibitor, TR-FRET): 41 nM

O=C(Nc1ccccc1)Nc1ccc(Oc2nnc(-c3ccc(Cl)cc3)c3ccccc23)cc1
IC50 (KDR; cell-free assay, inhibitor): 195 nM

COc1cc2ncnc(Nc3ccc4c(c3)/C(=C/c3ccccc3)C(=O)N4C)c2cc1OC
IC50 (PIK3CB; enzyme activity, inhibitor, ADP detection): 506 nM

Cc1coc2c1C(=O)C(=O)c1c-2ccc2c(C)cccc12
IC50 (NOX5; enzyme activity, inhibitor): 3900 nM

CC1(F)CN(C(=O)Cn2c(=O)c(C(=O)NCc3ccc(Cl)cc3)cc3nc(N4CCCC4=O)cnc32)C1
IC50 (DNA polymerase catalytic subunit; enzyme activity, inhibitor): 207 nM

CCOc1cccc(-c2ccccc2)c1S(=O)(=O)NC(=O)c1cc2c(C)cc(OC)cc2o1
IC50 (Histone acetyltransferase KAT6B; enzyme activity, inhibitor, TR-FRET): 51 nM

Cc1nc(Nc2ccc3c(c2)/C(=C/c2ccccc2C)C(=O)N3)c2ccccc2n1
IC50 (PIK3CA; enzyme activity, inhibitor, ADP detection): 45.5 nM

COc1cc(C)c2cc(C(=O)NS(=O)(=O)c3ccc(Cl)cc3)oc2c1
IC50 (Histone acetyltransferase KAT6B; enzyme activity, inhibitor, TR-FRET): 237 nM

Cc1coc2c1C(=O)C(=O)c1c-2ccc2c1CCCC2(C)C
IC50 (NOX5; enzyme activity, inhibitor): 1900 nM
